# The full list was thinned out, with hits kept by preference.
# INS promoter act: TRM-6 insulin promoter activation | activation, % at 2 µM | 130,000 compounds, 0.81% hits | TRM-6 cells, insulin promoter eGFP reporter, imaging; plate-scaled: unstimulated 0, stimulated control 100;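 active = activation at 2 µM above a set limit, confirmed on inspection of the cell images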;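 note: share of cells whose green reporter signal exceeds an intensity cutoff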
#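 Material: Human fetal islet-derived TRM-6 cells with tamoxifen-inducible insulin promoter–eGFP reporter | Medium: Low-glucose (5.5 mM) medium with tamoxifen | Probe or stimulus: Tamoxifen inducer, 0.75 µM, in seeding medium | Schedule: Tamoxifen pre-incubation 15 h overnight, then compound exposure 48 h at 37 °C | Detection: High-content imaging of fixed cells with Hoechst nuclear stain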
# Starred values were filed as active, the others as inactive; + = active, no number; [ ] = dose if it differs, or a comment.
SMILES,INS promoter act
C1=C(c2ccccc2)Nc2ccccc2N=C1c1ccccc1,-7
Cc1ccc(C2CC(=O)N(c3ccc(F)cc3)C3=C2C(=O)CCC3)cc1 (stereo not drawn),5
Cc1occc1C(=O)N/N=C/c1ccccn1,-7
Cc1ccc(Nc2ccc(N3CCN(c4ccc([N+](=O)[O-])cc4)CC3)nn2)cc1,-8
CCCC(C(=O)NC1CCCCC1)N(Cc1ccco1)C(=O)CNS(=O)(=O)c1ccccc1 (stereo not drawn),77*
CCNC(=O)COC(=O)CNC(=O)c1cc(Cl)cc([N+](=O)[O-])c1,-5
CC(=O)NC1C(Oc2ccc3c(C)cc(=O)oc3c2)OC(COC(C)=O)C(OC(C)=O)C1OC(C)=O (stereo not drawn),-8
COc1cccc(NC(=S)N(CCc2c(C)[nH]c3ccc(C)cc23)Cc2cccs2)c1,-5
CC(=O)Oc1ccc2c(c1)cc(C)n2C,69
O=C(NCCCn1ccnc1)c1cccc(S(=O)(=O)Nc2ccccc2F)c1,-9
Cc1cccc(N/C(=N\S(=O)(=O)c2ccccc2)C(F)(F)F)c1,7
COc1cccc(NC(=O)Cc2ccccc2)c1,-73
CCOC(=O)/C(C#N)=C\C=C1C=CN(C)C=C1,110*
CCOC(=O)C1CCCN(c2cc(=O)n(C3CCCCC3)c(=O)[nH]2)C1 (stereo not drawn),124*
C=CCN1C(=O)c2cccc3c(N4CCCCC4)ccc(c23)C1=O,669*
O=C(Cc1ccccc1)N/N=C/c1ccc(-c2ccc([N+](=O)[O-])cc2)o1,0
CC1CCCCC1NC(=S)NC(=O)c1ccccc1Br (stereo not drawn),0
Cc1ccccc1N1CCN(C(=O)c2ccccc2NC(=O)C2CC=CCC2C(=O)O)CC1 (stereo not drawn),-3
CCCn1nnc(NC(=O)c2ccc(Br)cc2)n1,-79
CCn1c(SCC(=O)NC2CCCc3ccccc32)nnc1-c1ccncc1 (stereo not drawn),-7
CCc1nnc(NC(=O)CSc2nc(C)c3c(c2C#N)CCCC3)s1,-85
CNC(=O)COc1ncnc2sc(C)c(C)c12,-3
NC(=O)c1ccccc1NS(=O)(=O)c1ccccc1,0
COc1ccc(/C=C2\C(=O)NCC(=O)N2Cc2ccccc2)cc1,-9
O=C1OC(N2CCN(C(=O)C3CCCO3)CC2)c2ccccc21 (stereo not drawn),173*
SMILES,INS promoter act
CSc1nc(C)cc(/C=C\c2ccccc2)c1C#N,107
COc1ccc(S(=O)(=O)NCC(c2cccnc2)N2CCN(c3ccccc3OC)CC2)cc1C (stereo not drawn),186*
O=C1N/C(=N\c2ccccn2)SC1Cc1ccc(Cl)cc1 (stereo not drawn),450*
C[C@@H](C(=O)NCC1CC1)[C@@H]1C[C@@]1(C)[C@@H](NC(=O)OCc1ccccc1)c1ccccc1,0
O=C(NCCC1=CCCCC1)C1CCN(S(=O)(=O)N2CCCC2)CC1,-7
CCN(CC)C(=O)CNC(=S)N(CCCN1CCOCC1)Cc1cccs1,-3
Cc1cc(Cl)ccc1OCC(=O)Nc1ccccc1N1CCOCC1,363
CCOC(=O)c1ccc(NC(=O)C(=O)NCc2ccc(/C=C(/C#N)C(=O)NCCOC)o2)cc1,-7
COC(=O)c1ccc(COc2ccc(-c3nnn(CC(=O)NC(C)(C)C)n3)cc2)cc1,0
S=c1[nH]nc(COc2ccc3c(c2)OCO3)n1-c1ccccc1,0
COC(=O)c1ccccc1NC(=O)c1ccc(-c2cccc(Cl)c2)o1,0
C/C(=N\NC(=O)c1cccc(Cl)c1)c1cccc(NC(=O)C(C)C)c1,3
COc1ccc(C(=O)Nc2sc(C(=O)N(C)C)c(C)c2C#N)cc1[N+](=O)[O-],0
O=C(CSc1nnc(-c2cc3ccccc3cc2O)n1Cc1ccco1)c1ccc(F)cc1,-6
O=C(Nc1cccc2c1C(=O)NC2=O)c1ccc(N2C(=O)CCC2=O)cc1,-5
CCc1cc2c(-n3nc(C)cc3C)ncnc2s1,343
Cc1cc(C)cc(-n2nnnc2-c2cn(C)nc2C(F)(F)F)c1,132*
Cc1nonc1NC(=O)Nc1cccnc1,-7
Cc1ccc(S(=O)(=O)/C(C#N)=C/c2c(N3CC(C)OC(C)C3)nc3c(C)cccn3c2=O)cc1 (stereo not drawn),-3
Cc1ccc(NC(=O)c2cc(NC(=O)c3ccccc3C(=O)O)ccc2N2CCCCC2)cc1,6
CCOC(=O)N1CCN(/C=C(\C#N)c2nc3ccccc3s2)CC1,7
Cc1sc2ncnc(SCC(=O)NC3CC3)c2c1C,-100
COc1ccc(C(C)C)cc1S(=O)(=O)n1cnc(C)c1,-4
O=C(/C=C/c1ccccc1)NCCCNC(=O)/C=C/c1ccccc1,0
Cc1ccccc1OCC(=O)Nc1cccc2nsnc12,-43
SMILES,INS promoter act
Cc1cc(C(=O)COC(=O)CCc2nc3ccccc3s2)c(C)n1C,78*
Cc1ccc(C(=O)OCc2nnc(-c3ccc(Br)cc3)o2)cc1,0
COC(=O)C1(S(=O)(=O)c2ccc(C)cc2)CCOCC1,0
CC(C)C(=O)N1CCN(C2=NS(=O)(=O)c3ccccc32)CC1,68
CCOC(=O)c1cnc(-n2[nH]c(C)c(Cc3ccccc3)c2=O)[nH]c1=O,7
CN(C(=S)NC(=O)c1ccccc1Br)C1CCCCC1,223*
COc1ccc(/C=N/OC(=O)Nc2ccccc2OC)cc1,-8
CCOC(=O)c1cnc(SCc2ccccc2)nc1N,106
COCCCNC(CC(=O)Nc1ccccc1C(=O)OC)C(=O)O (stereo not drawn),7
COc1ccc2cc(-c3cc(C(=O)OCC(=O)Nc4c(C)n(C)n(-c5ccccc5)c4=O)c4ccccc4n3)ccc2c1,325*
COc1ccc(OC)c(Nc2nc(-c3cccs3)cs2)c1,64
COc1cc(OC)c(NC(=O)CCNS(=O)(=O)c2ccc3c(c2)oc(=O)n3C)cc1Cl,0
O=C(COC(=O)c1cccnc1Cl)c1ccc(F)cc1,426*
Cc1ccccc1OCCOc1cccc(/C=N/NC(=O)Cc2nnc(N)s2)c1,2
O=C1S/C(=C/c2ccc(N3CCOCC3)o2)C(=O)N1Cc1c(F)cccc1Cl,178*
CCOC(=O)CCC(=O)N1CCOCCOCCN(C(=O)CCC(=O)OCC)CCOCCOCC1,0
COc1ccc(S(=O)(=O)NCC(=O)Nc2cccc(C)c2C)cc1OC,6
Cc1cccc(-c2nc(CS(=O)CC(=O)NCC3CCCO3)c(C)o2)c1 (stereo not drawn),0
COCCn1c(N)c(Sc2ccc([N+](=O)[O-])cc2)c(=O)[nH]c1=O,-6
Cc1ccc(C(=O)N/C(=C\c2ccc(-c3cccc([N+](=O)[O-])c3)o2)C(=O)NC(C)(C)C)cc1,-7
C=CC[N+](C)(C)C/C(Cl)=C(\Cl)c1ccccc1,-71
O=C(COc1ccc(Cl)cc1Cl)NNC(=S)NCc1ccco1,167
CCCCn1ccnc1C(=O)c1ccc(S(=O)(=O)N(CCOC)CCOC)cc1,0
COc1ccc2c(C(=O)CN3CCN(c4ccccc4)CC3)c[nH]c2c1,94*
COc1ccc(NC(=O)c2cccc(S(=O)(=O)N3CCc4ccccc43)c2)cn1,-6
SMILES,INS promoter act
Cc1ccc(/C([O-])=C(/C(=S)NCc2ccccc2)[n+]2cccc(CO)c2)cc1[N+](=O)[O-],+
Cc1ccc(NC(=O)CN2c3cccc4cccc(c34)S2(=O)=O)cc1S(=O)(=O)N1CCOCC1,-9
COP(C)(=O)c1c(C)nn(-c2ccccc2)c1C (stereo not drawn),84*
CCc1ccc(C(=O)COC(=O)CCc2nc3ccccc3c(=O)[nH]2)cc1,0
CCc1ccc(NC(=O)Cc2ccc(OC)cc2)cc1,-3
COc1ccc(NC(=O)C(=O)N/N=C/c2cc(C)n(-c3cccc(Cl)c3Cl)c2C)c(OC)c1,0

# Screening data from PubChem.
